Results as given in ChEMBL document CHEMBL1122650, “Synthesis and central nervous system properties of 2-[(alkoxycarbonyl)amino]-4(5)-phenyl-2-imidazolines” (J Med Chem, 1984).
Calls of active or inactive are those of the source. The calls are words filed in the database; no cut-off is given here.

Tested on: not listed separately
Experiment: HPLC capacity factor (k')
Type: ADME
Conditions: not given
In the case of COC(=O)NC1=NC(c2cc(F)ccc2F)CN1 (stereo not given), the “Log k'” value is reported as -0.08. For COC(=O)NC1=NC(c2ccc3c(c2)OCO3)CN1 (stereo not given), the “Log k'” value was -0.14. For COC(=O)NC1=NCC2(CCc3ccccc32)N1C (stereo not given), the “Log k'” value was 0.48. For CCOC(=O)NC1=NC(c2cccc(C)c2C)CN1C (stereo not given), the “Log k'” value was 1.02. In the case of CCN1CC(c2ccccc2)N=C1NC(=O)OC (stereo not given), the “Log k'” value is reported as 0.39. For COC(=O)NC1=NC(c2cc(C)ccc2C)CN1 (stereo not given), the “Log k'” value was 0.58. In the case of COC(=O)NC1=NC2c3ccccc3CC2N1 (stereo not given), the “Log k'” value is reported as -1.14. With COC(=O)NC1=NC(Cc2ccccc2)CN1 (stereo not given) the “Log k'” value was 0.12. For COC(=O)NC1=NC(c2cccc(OC)c2)CN1C (stereo not given), the “Log k'” value was 0.18. In the case of CCOC(=O)NC1=NC(c2ccccc2Cl)CN1C (stereo not given), the “Log k'” value is reported as 0.82.

Tested on: Mus musculus
Experiment: Evaluated in vivo for reserpine hypothermia after oral administration in mouse. Minimum active dose was reported; Inactive
Type: functional, organism-based
Conditions: not given
Method in brief: (§1)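 Male HLa (ICR) BR mice, 18-24 g, in groups of eight; reserpine 5 mg/kg ip given 2 h before oral test compound as aqueous solution. Rectal temperature taken hourly; 1-4-h hypothermia assessed by analysis of variance.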
With COC(=O)NC1=NCC2(CCc3ccccc32)N1C (stereo not given) the ED50 was “inactive”.

Organism: Mus musculus
Experiment: Inhibition of radioactive NE [3H]norepinephrine uptake into mouse heart
Type: functional
Conditions: not given
Method in brief: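 Mice dosed ip (aqueous solution) before iv [3H]NE; hearts removed 3 h after label, washed, weighed, dissolved in Protosol and counted as dpm per mg tissue. Dose-response from linear regression.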
For CCOC(=O)NC1=NC(c2ccccc2Cl)CN1C (stereo not given), the ED50 was 34 mg/kg.

Organism: Mus musculus
Experiment: Evaluated for antagonism of reserpine induced hypothermia;I= Inactive
Type: functional, organism-based
Conditions: not given
Method in brief: as §1
In the case of COC(=O)NC1=NC(c2ccc3c(c2)OCO3)CN1 (stereo not given), the HYPO is reported as “inactive”. In the case of CCOC(=O)NC1=NC(c2cccc(C)c2C)CN1C (stereo not given), the HYPO is reported as “inactive”. With COC(=O)NC1=NC(c2cc(C)ccc2C)CN1 (stereo not given) the HYPO was “inactive”. For COC(=O)NC1=NC2c3ccccc3CC2N1 (stereo not given), the HYPO was “inactive”.

Organism: Mus musculus
Experiment: Mouse behavior activity was determined; Dwk=Depressant Weak
Type: functional, organism-based
Conditions: not given
Method in brief: (§2)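 Male Simonsen (ICR) fBR mice, 18-24 g, groups of three, given 3, 10, 30, 100, 300 or 1000 mg/kg ip as aqueous solution and observed for behavioral profile; deaths followed up to 7 days.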
In the case of COC(=O)NC1=NC(c2cc(F)ccc2F)CN1 (stereo not given), the Mouse behavior activity is reported as “Depressant - weak”. In the case of COC(=O)NC1=NCC2(CCc3ccccc32)N1C (stereo not given), the Mouse behavior activity is reported as “Depressant Weak”. With COC(=O)NC1=NC(c2cc(C)ccc2C)CN1 (stereo not given) the Mouse behavior activity was “Depressant - weak”. With COC(=O)NC1=NC2c3ccccc3CC2N1 (stereo not given) the Mouse behavior activity was “Depressant Weak”.

Organism: Mus musculus
Experiment: Mouse behavior activity was determined;D= Depressant
Type: functional, organism-based
Conditions: not given
Method in brief: as §2
In the case of CCOC(=O)NC1=NC(c2cccc(C)c2C)CN1C (stereo not given), the Mouse behavior activity is reported as “Depressant”. With CCN1CC(c2ccccc2)N=C1NC(=O)OC (stereo not given) the Mouse behavior activity was “Depressant”. With COC(=O)NC1=NC(c2cccc(OC)c2)CN1C (stereo not given) the Mouse behavior activity was “Depressant”. For CCOC(=O)NC1=NC(c2ccccc2Cl)CN1C (stereo not given), the Mouse behavior activity was “Depressant”.

Organism: Mus musculus
Experiment: Compound was evaluated for maximal electroshock antagonism (MES) against mice
Type: functional
Conditions: not given
Method in brief: (§3)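 Male HLa (ICR) BR mice, groups of eight to ten, dosed ip (aqueous solution) 15 min before transcorneal electroshock (50 mA, 0.2 s). End point: abolition of tonic hind-limb extension; quantal ED50 by Litchfield-Wilcoxon.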
COC(=O)NC1=NC(c2cc(F)ccc2F)CN1 (stereo not given) gave an ED50 of 49 mg/kg. Work on CCOC(=O)NC1=NC(c2cccc(C)c2C)CN1C (stereo not given) yielded an ED50 of 70 mg/kg. With CCN1CC(c2ccccc2)N=C1NC(=O)OC (stereo not given) the ED50 was 66 mg/kg. Work on COC(=O)NC1=NC(c2cc(C)ccc2C)CN1 (stereo not given) yielded an ED50 of about 100 mg/kg. For COC(=O)NC1=NC2c3ccccc3CC2N1 (stereo not given), the ED50 was 44 mg/kg. Work on COC(=O)NC1=NC(c2cccc(OC)c2)CN1C (stereo not given) yielded an ED50 of 128 mg/kg. For CCOC(=O)NC1=NC(c2ccccc2Cl)CN1C (stereo not given), the ED50 was 28 mg/kg.

Organism: Mus musculus
Experiment: Compound was evaluated for maximal electroshock antagonism (MES) against mice; Inactive
Type: functional, organism-based
Conditions: not given
Method in brief: as §3
With COC(=O)NC1=NC(c2ccc3c(c2)OCO3)CN1 (stereo not given) the ED50 was “inactive”. In the case of COC(=O)NC1=NCC2(CCc3ccccc32)N1C (stereo not given), the ED50 is reported as “inactive”.

Tested on: Mus musculus
Experiment: Reserpine hypothermia antagonism in mouse administered perorally with 5 mg/kg of reserpine 2 hour prior to test compound administration
Type: functional
Conditions: route oral
Compound CCOC(=O)NC1=NC(c2ccccc2Cl)CN1C (stereo not given) has a Reserpine hypothermia of 0.15 mg/kg.

Organism: Mus musculus
Experiment: Righting ability was determined in mice […] rapid rolling (aroused)
Type: functional
Conditions: not given
Method in brief: (§4)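 Male Simonsen (ICR) fBR mice, 18-24 g, groups of ten, dosed with aqueous compound. Righting ability checked before (unaroused) and after (aroused) rapid rolling in the hand; ED50 by Litchfield-Wilcoxon method.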
In the case of CCOC(=O)NC1=NC(c2cccc(C)c2C)CN1C (stereo not given), the Loss of righting reflex is reported as 66 mg/kg. Work on COC(=O)NC1=NC(c2cccc(OC)c2)CN1C (stereo not given) yielded a Loss of righting reflex of 144 mg/kg. Compound CCOC(=O)NC1=NC(c2ccccc2Cl)CN1C (stereo not given) has a Loss of righting reflex of 64 mg/kg.

Organism: Mus musculus
Experiment: Righting ability was determined in mice before rapid rolling (unaroused)
Type: functional
Conditions: not given
Method in brief: as §4
Compound CCOC(=O)NC1=NC(c2cccc(C)c2C)CN1C (stereo not given) has a Loss of righting reflex of 41 mg/kg. Work on CCN1CC(c2ccccc2)N=C1NC(=O)OC (stereo not given) yielded a Loss of righting reflex of 84 mg/kg. COC(=O)NC1=NC(c2cccc(OC)c2)CN1C (stereo not given) gave a Loss of righting reflex of 100 mg/kg. In the case of CCOC(=O)NC1=NC(c2ccccc2Cl)CN1C (stereo not given), the Loss of righting reflex is reported as 30 mg/kg.

Organism: Rattus norvegicus
Experiment: Inhibition of the 5-HT [14C]5-HT uptake by rat brain slices In vitro
Type: functional
Conditions: not given
Method in brief: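 Rat cerebral cortex slices, 5 mg tissue per mL Krebs-Henseleit buffer, incubated at 37 °C with [3H]NE or [14C]5-HT; blanks at 4 °C, undosed controls. Stopped after 20 min by filtration; slice radioactivity counted; IC50 from linear regression of uptake inhibition.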
Compound CCOC(=O)NC1=NC(c2ccccc2Cl)CN1C (stereo not given) has an IC50 of 150 µM.

Organism: Rattus norvegicus
Experiment: Inhibition of the NE [3H]Norepinephrine uptake by rat brain slices In vitro
Type: functional
Conditions: not given
CCOC(=O)NC1=NC(c2ccccc2Cl)CN1C (stereo not given) showed an IC50 of 30 µM.

Organism: Mus musculus
Experiment: Evaluated for antagonism of reserpine induced hypothermia
Type: functional
Conditions: not given
Method in brief: as §1
COC(=O)NC1=NC(c2cc(F)ccc2F)CN1 (stereo not given) gave an HYPO of under 0.5 mg/kg. COC(=O)NC1=NC(c2cccc(OC)c2)CN1C (stereo not given) showed an HYPO of over 20 mg/kg. Compound CCOC(=O)NC1=NC(c2ccccc2Cl)CN1C (stereo not given) has an HYPO of under 0.5 mg/kg.

Tested on: not listed separately
Experiment: Lethal dose in mouse, in groups of ten
Type: toxicity, organism-based
Conditions: in vivo
COC(=O)NC1=NC(c2cc(F)ccc2F)CN1 (stereo not given) showed an LD50 of over 300 mg/kg. With COC(=O)NC1=NC(c2ccc3c(c2)OCO3)CN1 (stereo not given) the LD50 was 200 mg/kg. COC(=O)NC1=NCC2(CCc3ccccc32)N1C (stereo not given) showed an LD50 of 300 mg/kg. With CCOC(=O)NC1=NC(c2cccc(C)c2C)CN1C (stereo not given) the LD50 was 300 mg/kg. For CCN1CC(c2ccccc2)N=C1NC(=O)OC (stereo not given), the LD50 was 117 mg/kg. Work on COC(=O)NC1=NC(c2cc(C)ccc2C)CN1 (stereo not given) yielded an LD50 of 700 mg/kg. Compound COC(=O)NC1=NC2c3ccccc3CC2N1 (stereo not given) has an LD50 of 700 mg/kg. For COC(=O)NC1=NC(c2cccc(OC)c2)CN1C (stereo not given), the LD50 was 250 mg/kg. Work on CCOC(=O)NC1=NC(c2ccccc2Cl)CN1C (stereo not given) yielded an LD50 of 200 mg/kg.
